Measurements pooled from the literature.
Each line is one published result; the experiments were not run side by side.
Sample: plasma

| SMILES | system | conditions | quantity | result |
| --- | --- | --- | --- | --- |
| C#Cc1cccc(Nc2ncnc3cc(OCCOC)c(OCCOC)cc23)c1 | male Sprague-Dawley rat | oral, 12 mg/kg, single dose | MRT(0-t) | 5.07 h |
| CCc1cc(C(=O)NC)c2nccc(N3CCc4c(cc(Cn5ccnc5)cc4-c4cn(C)nc4C(F)(F)F)C3=O)c2c1 | male Sprague-Dawley rat | oral, 100 mg/kg | MRT(0-inf) | 10.6 h |
| CNCc1cc(-c2ccccc2F)n(S(=O)(=O)c2cccnc2)c1 | Sprague-Dawley rat | oral, 10 mg/kg | MRT(0-t) | 2.43 h |
| COc1nc(-c2cc(C)c(N[C@@H](C)c3cc(F)cc(F)c3)nn2)ccc1-n1cnc(C)c1 | male Sprague-Dawley rat | oral, 5 mg/kg, single dose | MRT(0-t) | 6.87 h |
| Oc1c(Br)cc(Cl)c2cccnc12 | Sprague-Dawley rat | oral, 20 mg/kg | MRT | 6.8 h |
| O=C(c1cc(Cc2n[nH]c(=O)c3ccccc23)ccc1F)N1CCN(C(=O)C2CC2)CC1 | female Sprague-Dawley rat | intravenous | MRT | 1.52 h |
| N#Cc1ccc(Nc2nc(N)cc(Oc3c(F)cc(-c4ccc(C#N)cc4)cc3F)n2)cc1 | Sprague-Dawley rat | intravenous, 1 mg/kg | MRT(0-inf) | 1.56 h |
| CCOC(=O)[C@@]12C[C@@H]1[C@@H](n1ccc3c(NC)nc(C#Cc4ccc(Cl)s4)nc31)[C@H](O)[C@@H]2O | male Sprague-Dawley rat | intravenous, 0.5 mg/kg | MRT(0-t) | 1.29 h |
| O=C(Nc1cc(F)c(F)c(F)c1)c1ccc(F)c(S(=O)(=O)NCc2cccc(B(O)O)c2)c1 | male Sprague-Dawley rat | oral, 20 mg/kg | MRT(0-inf) | 1.25 h |
| CCc1cc(OC)c2nccc(N3CCc4c(cc(Cn5ccnc5)cc4-c4cn(C)nc4C(F)(F)F)C3=O)c2c1 | male Sprague-Dawley rat | intravenous, 3 mg/kg | MRT(0-inf) | 1 h |
| COc1ccc(C(C)=O)c(O)c1 | male Sprague-Dawley rat | oral, 100 mg/kg | MRT(0-t) | 3.83 h |
| CCc1nc(C(N)=O)c(Nc2ccc(N3CCC(N4CCN(C)CC4)CC3)c(OC)c2)nc1NC1CCOCC1 | male Sprague-Dawley rat | oral, 10 mg/kg | MRT(0-t) | 19.5 h |
